IDE act: human IDE activators in live cells, primary screen, fluorescence polarization, HEK cells, FAbeta-B substrate; Insulin-degrading enzyme (Homo sapiens), P14735; FAbeta-B cleavage; 0% vehicle, 100% cell-free pure enzyme wells; activation, % at 5.96 µM; hit rate 0.073% among 340,000; AID 493087, 2011;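 active = activation above the mean of all tested compounds plus 3 SD, set per screening campaign, cut at about 17% in these data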
HNF4A DNA FP: change in binding of human HNF4A to DNA, primary screen, biochemical, fluorescence polarization, FITC-DNA; Hepatocyte nuclear factor 4-alpha (Homo sapiens), P41235; hit rate 0.3% among 360,000; activity change, % at 10 µM; 1 h; in the data active = activity change above about 30%, passing the limit was not always enough
CSN inh: inhibitors of CSN-mediated cullin deneddylation, primary screen, biochemical, fluorescence polarization, uHTS. Purified CSN, SCF-Nedd8-OG deneddylation. inhibition, % at 12.5 µM. hit rate 0.38% among 360,000;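 active = pattern-corrected inhibition above about 35%, with an unprinted fluorescence ratio check between 0.5 and 1.5, limit read from the data, passing the limit was not always enough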
Target sequence (Q92905 whole entry, looked up, one chain of several): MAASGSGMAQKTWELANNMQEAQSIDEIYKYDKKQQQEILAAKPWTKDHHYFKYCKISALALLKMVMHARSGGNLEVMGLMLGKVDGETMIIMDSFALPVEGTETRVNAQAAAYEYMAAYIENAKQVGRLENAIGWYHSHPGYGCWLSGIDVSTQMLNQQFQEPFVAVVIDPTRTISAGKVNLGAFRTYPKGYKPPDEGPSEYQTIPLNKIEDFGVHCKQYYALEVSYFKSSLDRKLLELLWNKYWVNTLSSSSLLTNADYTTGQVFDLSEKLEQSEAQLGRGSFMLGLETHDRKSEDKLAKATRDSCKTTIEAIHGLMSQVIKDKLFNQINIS
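Assay system: HEK293T-derived human Csn5 enzyme; quantity: 0.24 nM enzyme; medium: Tris/NaCl/DTT buffer, pH 7.5; also added: substrate SCFSkp2-Nedd8OG, 10 nM; doses: 12.5 µM compound; schedule: 90 min reaction at room temperature; signal: FP; read-out: % inhibition of substrate cleavage by Csn5; benchmarks: substrate-only high control, full reaction low control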
TPT1 inh: Candida albicans TPT1 enzyme inhibitors, primary screen, biochemical, fluorescence polarization. recombinant caTPT1, FP RNA substrate dephosphorylation. inhibition, % at 5 µM. hit rate 0.81% among 300,000. AID 1962, 2009;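 active = inhibition above the mean of all tested compounds plus 3 SD, set per screening campaign, cut at about 24% in these data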
IDE cell inh: human IDE inhibitors in live cells, primary screen, fluorescence polarization, HEK cells, FAbetaB substrate; Insulin-degrading enzyme (Homo sapiens), P14735; FAbetaB cleavage; inhibition, % at 5.59 µM; hit rate 0.41% among 320,000; AID 434962, 2010;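 active = percent inhibition above the average of all tested compounds plus 3 SD, set per screening campaign, cut at about 16% in these data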;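 note: IDE supplied by intact live HEK cells; FP after avidin binding of uncleaved biotin substrate so inhibition keeps polarization high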
Rpn11 inh: Rpn11 (PSMD14) deubiquitinase inhibitors, primary screen, biochemical, fluorescence polarization, uHTS; 26S proteasome non-ATPase regulatory subunit 14 (Homo sapiens), O00487; human 26S proteasome, Ub4-pepOG fluorescence polarization; 20S core pre-blocked with epoxomicin; calls only at 20 µM; hit rate 0.59% among 360,000;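 active = inhibition at 20 µM, scaled to each plate's controls, above about 33%, limit read from the data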
Numbers stand for hits; - = inactive; . = not tested or not shown; + = active, no number. Hits are enriched below; roughly 1.7% of the tested compounds scored in any of these assays.

SMILES	IDE act	HNF4A DNA FP	CSN inh	TPT1 inh	IDE cell inh	Rpn11 inh
O=C(O)CCC(=O)Nc1cccc(C(=O)Nc2cccc(Cl)c2)c1	-	-	-	-	-	-
COc1ccc(-n2nc(C(=O)NCC(=O)NC(C)C)c3ccccc3c2=O)cc1Cl	-	-	-	-	-	-
Cc1cccc(C)c1NC(=O)NCCSc1snnc1C	-	-	35	-	-	-
COc1ccc2c(c1)CCC1C2=NN(/C(C)=C\C(C)=O)C1c1ccc(F)cc1 (configuration not stated)	-	53	-	-	-	+
COc1cccc(C2=CC(c3ccccc3)n3nnnc3N2)c1 (configuration not stated)	-	-	-	-	-	-
COc1cc(C(=O)N2CCN(C(=O)CC(C)C)CC2)cc(OC)c1OC	-	-	-	-	-	-
CC(C)OC(=O)N(C)C[C@H]1OCc2cnnn2CCCC(=O)N([C@@H](C)CO)C[C@H]1C	.	-	-	.	.	-
CN1C(=O)/C(=C/c2ccc(O)c([N+](=O)[O-])c2)NC1=S	-	-	-	-	-	-
N=C1/C(=C\c2ccc(-c3ccc(C(=O)O)cc3)o2)C(=O)N=C2SC=C(c3ccccc3)N12	-	-	-	.	.	+
CCOC(=O)c1cccc(C2=CC(=O)C[C@H](c3ccc(OC)cc3)C2)c1	-	-	95	.	-	-
CCOc1ccc(/C=C2\CCCc3c2nc2ccccc2c3C(=O)O)cc1OC	47.6	-	-	-	-	-
C#CCOCCOCCOCCNc1nc(N2CCN(C(=O)CCCCCCCCCCNC(=O)[C@H](CCCCN)n3cc(C[C@@H](C)CC)nn3)CC2)nc(N2CCN(C(=O)CCCCCCCCCCNC(=O)[C@H](CCCN=C(N)N)n3cc(C[C@@H](C)CC)nn3)CC2)n1	47	-	137	-	-	+
CC(C)c1ccccc1OCC(=O)Nc1nnc(C2CC2)s1	-	-	-	.	.	-
CC(C)OCCCNC(=O)c1c(N)n(/N=C/c2cccs2)c2nc3ccccc3nc12	-	-	41.1	-	-	-
Cc1ccc(NC(=O)c2n[nH]c(=O)c3ccccc23)cc1S(=O)(=O)N1CCOCC1	-	-	-	.	-	-
CC(Oc1ccccc1Cl)C(=O)N(Cc1ccco1)C1CCS(=O)(=O)C1 (configuration not stated)	-	31	-	-	-	-
O=C1c2ccccc2NC(c2cccc(Cl)c2)N1N=C1CCCCCC1 (configuration not stated)	-	-	57.4	-	-	-
COCCCn1c(=O)/c(=C\c2ccccc2OC(F)F)s/c1=C(/C#N)C(=O)NC(C)C	-	-	36	-	-	.
COCCNC(=O)CCc1nnc(Cc2ccc(-c3ccccc3)cc2)o1	-	-	115	-	-	-
COc1ccc(NC(=O)NC(C)c2ccc3c(c2)OCO3)c(OC)c1 (configuration not stated)	-	-	-	-	-	-
Cc1ccc(NC(=O)COc2ncnc3ccccc23)cc1S(=O)(=O)N1CCOCC1	-	-	-	-	-	-
Cc1ccc(S(=O)(=O)c2cc3c(=O)n4ccccc4nc3n(Cc3ccco3)c2=N)cc1	-	-	38	-	-	-
N#C/C(=C\c1coc2ccccc2c1=O)C(N)=S	-	-	-	-	-	+
O=C1CCCC/C1=C/Nc1ccc2c(c1)OCO2	-	-	-	-	-	-
CCOC(=O)CCc1c(C)c(C#N)c2nc3ccccc3n2c1-n1cnc2ccccc21	-	-	-	-	-	-
Nc1ccc(OCCCc2c(N)nc(N)nc2N)cc1	-	-	-	-	-	+
NS(=O)(=O)c1cccc(NC(=O)CN2CCN(S(=O)(=O)c3ccc4c(c3)OCCO4)CC2)c1	-	-	-	.	-	-
O=S(=O)(c1ccc2ccccc2c1)N1CCc2ccccc21	-	-	-	.	.	-
CCN(CC)C(=O)c1sc2nc(-c3cccs3)cc(-c3cccs3)c2c1N	-	-	-	-	-	-
CNC[C@H](CC1CCCCC1)NC[C@H](Cc1ccccc1)NCCC12CC3CC(CC(C3)C1)C2	34.7	-	-	-	-	-

Screening results (PubChem)
